This note sets out measurements from ChEMBL document CHEMBL1156686, “Xanthine oxidase-activated prodrugs of thymidine phosphorylase inhibitors” (Eur J Med Chem, 2008).

Substrate in this series: O=c1[nH]c(=O)n([C@H]2C[C@H](O)[C@@H](CO)O2)cc1[N+](=O)[O-]
The series is described as follows: Activity of Escherichia coli thymidine phosphorylase. An outline of the steps: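 Recombinant E. coli TP (0.00883 U per 0.2 ml) added to start a continuous spectrophotometric assay. Mix: 0.13 mM 5-nitro-2'-deoxyuridine substrate in 0.1 M potassium phosphate, pH 7.4, 25 °C, read at 355 nm in a microplate. Initial velocity compared with the mean of at least two no-inhibitor controls. Where derived, IC50 used at least five concentrations spanning the value.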

B1: Thymidine phosphorylase (Escherichia coli K-12), P07650 (protein)
chain: MFLAQEIIRKKRDGHALSDEEIRFFINGIRDNTISEGQIAALAMTIFFHDMTMPERVSLTMAMRDSGTVLDWKSLHLNGPIVDKHSTGGVGDVTSLMLGPMVAACGGYIPMISGRGLGHTGGTLDKLESIPGFDIFPDDNRFREIIKDVGVAIIGQTSSLAPADKRFYATRDITATVDSIPLITASILAKKLAEGLDALVMDVKVGSGAFMPTYELSEALAEAIVGVANGAGVRTTALLTDMNQVLASSAGNAVEVREAVQFLTGEYRNPRLFDVTMALCVEMLISGKLAKDDAEARAKLQAVLDNGKAAEVFGRMVAAQKGPTDFVENYAKYLPTAMLTKAVYADTEGFVSEMDTRALGMAVVAMGGGRRQASDTIDYSVGFTDMARLGDQVDGQRPLAVIHAKDENNWQEAAKAVKAAIKLADKAPESTPTVYRRISE
For the protein B1, the kcat came out at 20 s⁻¹.

The term kcat denotes the number of substrate molecules converted per active site and unit of time at saturation.
